Data set [1] has as its system Hepatocyte. Kind of data set: Inhibition of p-gp in Wistar rat primary hepatocytes assessed as inhibition of rhodamine 123 efflux at 10 uM after 3 hrs. The format is cell-based. In outline: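 Collagenase-perfused male Wistar rat hepatocytes plated on collagen and cultured 4 days in supplemented Williams Medium E. Cells preloaded 30 min with 5 µM RH123, then exposed 3 h to compound or 0.1% DMSO vehicle. Cells washed with ice-cold HBSS and lysed in 0.5% Triton X100. Intracellular RH123 read by fluorescence at 519/538 nm. Mean ± SD from three isolations, four wells per condition, Student's t-test.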

Data set [2] relates to Hepatocyte. Kind of data set: Cytotoxicity against Wistar rat primary hepatocytes assessed as change in cell viability at 10 uM after 3 hrs by MTT assay. The format is cell-based. In short, it runs like this:
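Primary hepatocytes from male Wistar rats (200-250 g), cultured as a monolayer, exposed 3 h to compound or vehicle (control), washed, then incubated with 1 mg/mL MTT for 2 h. Cells lysed in DMSO and absorbance read at 570 nm. Viability expressed as % of control.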

Activity calls are given as the source filed them. No cut-off for these calls is given here.

Among the data in ChEMBL document CHEMBL2390875, “Synthesis and pharmacological investigation of new N-hydroxyalkyl-2-aminophenothiazines exhibiting marked MDR inhibitory effect” (Bioorg Med Chem, 2013) are inhibition and Activity values, retold here.

On to `COc1ccc(-n2nnc(CCC(O)CN3c4ccccc4Sc4ccc(N5CCN(C)CC5)cc43)n2)cc1` (single isomer, unassigned; (+)), for which, in the data set with Hepatocyte [1], the inhibition result is “Active”.
With `COc1ccc(-n2nnc(CCC(O)CN3c4ccccc4Sc4ccc(N5CCOCC5)cc43)n2)cc1` (racemic) [listing 1 of 2 here], in the data set on Hepatocyte [2], the Activity entry is “Non-toxic”.
As to `COc1ccc(-n2nnc(CCC(O)CN3c4ccccc4Sc4ccc(NCCN5CCOCC5)cc43)n2)cc1` (stereo not drawn), in the data set on Hepatocyte [2], the Activity result is “Non-toxic”.
For the compound `COc1ccc(-n2nnc(CCC(O)CN3c4ccccc4Sc4ccc(N5CCOCC5)cc43)n2)cc1` (stereo in doubt; (+)-3h), the inhibition result with Hepatocyte [1] is “Active”.
Consider `COc1ccc(-n2nnc(CCC(O)CN3c4ccccc4Sc4ccc(N5CCN(C)CC5)cc43)n2)cc1` (single isomer, unassigned; (-)), for which the inhibition result in the data set on Hepatocyte [1] is “Active”.
Turning to `COc1ccc(-n2nnc(CCC(O)CN3c4ccccc4Sc4ccc(NC(C)=O)cc43)n2)cc1` (stereo not drawn), the inhibition result in the data set with Hepatocyte [1] is “Active”.
As for `COc1ccc(-n2nnc(CCC(O)CN3c4ccccc4Sc4ccccc43)n2)cc1` (stereo not drawn), the inhibition result in the data set with Hepatocyte [1] is “Active”.
Take `CCN(CC)c1ccc2c(c1)N(CC(O)CCc1nnn(-c3ccc(OC)cc3)n1)c1ccccc1S2` (racemic): in the data set on Hepatocyte [1], the inhibition entry is “Active”. Also, the Activity entry in the data set with Hepatocyte [2] is “Non-toxic”.
`COc1ccc(-n2nnc(/C=C\C=C\N3c4ccccc4Sc4ccc(Cl)cc43)n2)cc1`: the inhibition entry in the data set with Hepatocyte [1] was “Active”.
As for `COc1ccc(-n2nnc(CCC(O)CN3c4ccccc4[S+]([O-])c4ccc(N5CCOCC5)cc43)n2)cc1` (stereo not drawn), in the data set on Hepatocyte [1], the inhibition result is “Active”. In the data set with Hepatocyte [2], the Activity result is listed as “Non-toxic”.
On to `COc1ccc(-n2nnc(CCC(O)CN3c4ccccc4Sc4ccc(C(F)(F)F)cc43)n2)cc1` (stereo not drawn), for which the inhibition result with Hepatocyte [1] is “Active”.
On the same count and under the same terms, the entry for `COc1ccc(-n2nnc(CCC(O)CN3c4ccccc4Sc4ccc(N5CCOCC5)cc43)n2)cc1` (racemic) [listing 2 of 2 here] is “Active”; for `COc1ccc(-n2nnc(CCC(O)CN3c4ccccc4Sc4ccc(N5CCN(C)CC5)cc43)n2)cc1` (racemic) it is “Active”.
On to `COc1ccc(-n2nnc(CCC(O)CN3c4ccccc4S(=O)(=O)c4ccc(N5CCOCC5)cc43)n2)cc1` (stereo not drawn), for which the inhibition result in the data set with Hepatocyte [1] is “Active”. The Activity entry in the data set on Hepatocyte [2] is on record as “Non-toxic”.
With `COc1ccc(-n2nnc(CCC(O)CN3c4ccccc4Sc4ccc(N5CCOCC5)cc43)n2)cc1` (single isomer, unassigned; (-)), in the data set with Hepatocyte [1], the inhibition entry was “Active”.
